Laboratory results reported in publication PMC3424550 (Nucleic Acids Research, 2012).
Blank lines part the entries; values can stand above or below the compound they belong to.

Experiments:
E. coli RNAP TEC [1] = molecular target: T1, E. coli RNAP TEC (Escherichia coli, UniProt P0A8T7+P0A8V2); test: Time-resolved nucleotide addition; assay type: biochemical; settings: i − 7 6-MI TECs; 200 µM NTP, 25°C
[2] = molecular target: GMP-extended TEC (TEC17), E. coli RNAP (Escherichia coli, UniProt P0A8T7+P0A8V2); assay type: binding
E. coli RNAP TEC [3] = molecular target: T1, E. coli RNAP TEC; test: PPi release, coupled PPase / MDCC-PBP stopped-flow assay; assay type: biochemical
TEC = settings: absence of the next incoming substrate NTP; cited from earlier work
ΔTL RNAP TEC = test: Equilibrium TGT titration of extended TECs, ΔTL RNAP; assay type: binding, Escherichia coli; settings: AMP-extended TEC, TL domain replaced by a two-alanine linker
Procedure, shortened: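 Two-alanine-linker ΔTL RNAP TECs (template strand limiting at 1 µM) with a base-analog fluorophore in the template. Extended 1.5 h at 25°C in TB10 (pH 7.5) with 5 µM substrate and 0.2 nM yeast PPase. TGT added post-catalytically for 5 min more. Fluorescence taken at the emission peak: 6-MI 420 nm (ex 340) or 2-AP 375 nm (ex 330). Titration fitted to dissociation-equilibrium equations.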

[4] = molecular target: TEC assembled using β′R933A RNAP (Escherichia coli, UniProt P0A8T7+P0A8V2, R933A); test: Equilibrium TGT titration of extended TECs, β′R933A RNAP; assay type: binding; settings: β′Arg933 substituted with alanine
Procedure, shortened: (§1)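 E. coli RNAP TECs (template strand limiting at 1 µM) on a synthetic scaffold, with 6-MI or 2-AP in the template or 2-AP added at the RNA 3′ end. Extended 10 min at 25°C in TB10 (pH 7.5) with 5 µM substrate and 0.2 nM yeast PPase. TGT added afterwards, 5 min more. Emission peaks: 6-MI 420 nm (ex 340), 2-AP 375 nm (ex 330). KTGT from a dissociation-equilibrium fit; errors are SD of best-fit estimates.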

E. coli RNAP TEC [5] = molecular target: T1, E. coli RNAP TEC; assay type: biochemical; settings: time-resolved, saturating TGT (5 µM)
β′N458D TEC = β′N458D TEC (Escherichia coli, UniProt P0A8T7+P0A8V2, N458D); test: Equilibrium TGT titration of extended TECs, β′N458D RNAP; assay type: binding; settings: AMP-extended β′N458D TEC
Procedure, shortened: as §1

RNAP = settings: cited from earlier work
[6] = molecular target: TEC assembled using β′M932A RNAP (Escherichia coli, UniProt P0A8T7+P0A8V2, M932A); test: Equilibrium TGT titration of extended TECs, β′M932A RNAP; assay type: binding
Procedure, shortened: as §1

[7] = molecular target: TEC assembled using β′H936A RNAP (Escherichia coli, UniProt P0A8T7+P0A8V2, H936A); test: Equilibrium TGT titration of extended TECs, β′H936A RNAP; assay type: binding; settings: β′His936 substituted with alanine
Procedure, shortened: as §1

[8] = molecular target: TEC assembled with wild-type E. coli RNAP (Escherichia coli, UniProt P0A8T7+P0A8V2); test: Equilibrium TGT titration of extended TECs, fluorescence of base analogs; assay type: binding
Procedure, shortened: as §1

nucleotide addition, half-life (E. coli RNAP TEC [1]): ~0.008 s
SMILES: Nc1ccn([C@@H]2O[C@H](COP(=O)(O)O)[C@@H](O)[C@H]2O)c(=O)n1 [CMP]

decrease in fluorescence upon CMPcPP binding to the TEC [2]: ~15% | effect on fluorescence in the absence of TGT [2]: failed to increase fluorescence | effect on TGT action ([2]; templated CMPcPP): able to counter the effect of TGT
SMILES: Nc1ccn([C@@H]2O[C@H](COP(=O)(O)CP(=O)(O)OP(=O)(O)O)[C@@H](O)[C@H]2O)c(=O)n1 [CMPcPP, cytidine-5′-[(α,β)-methyleno]triphosphate]

nucleotide addition, half-life (E. coli RNAP TEC [1]): ~0.02 s
SMILES: O=c1ccn([C@@H]2O[C@H](COP(=O)(O)O)[C@@H](O)[C@H]2O)c(=O)[nH]1 [UMP]

Second part, the compound before the results:

SMILES: O=P(O)(O)OP(=O)(O)O [PPi, pyrophosphate]
PPi to MDCC-PBP·Pi conversion rate (E. coli RNAP TEC [3]; 10 µM PPase): 120 s⁻¹ | rate of PPi release from the TEC (E. coli RNAP TEC [3]; same TEC as Johnson et al., PPase-MDCC-PBP method): 120 s⁻¹ | rate of PPi release from the TEC (TEC): 2.9 s⁻¹

SMILES: Nc1nc2c(ncn2[C@@H]2O[C@H](COP(=O)(O)O)[C@@H](O)[C@H]2O)c(=O)[nH]1 [GMP]
nucleotide addition, half-life (E. coli RNAP TEC [1]): ~0.02 s

SMILES: CC(=O)O[C@@H]1[C@H](N)[C@@H](OP(=O)(O)O)[C@@]2(C(=O)O)CS[C@@](O)(C(N)=O)[C@@H]1O2 [TGT, tagetitoxin]
response of TEC to TGT action (ΔTL RNAP TEC): completely resistant | increase in KTGT relative to wild-type [4]: > 7 fold | effect on forward translocation (E. coli RNAP TEC [5]): does not affect the rate of forward translocation | move into the pre-translocated state at saturating TGT concentrations (β′N458D TEC): ≤ 20% | effect on pyrophosphorolysis (RNAP): strongly inhibit | quenching of the fluorescence of 3′ RNA 2-AP by TGT ([6]; 2-AP ribonucleoside monophosphate-extended β′M932A TEC): did not quench | apparent KTGT relative to wild-type TEC ([6]; β′M932A TEC, higher): 5 fold | increase in KTGT relative to wild-type [7]: > 7 fold | quenching of the fluorescence of 3′ RNA 2-AP by TGT ([8]; 2-AP ribonucleoside monophosphate-extended TEC, wild-type): 2 fold | increase of apparent TGT binding constant relative to rNMP-extended TECs ([8]; TECs lacking a 2′-OH group at the RNA 3′ end): ~10 fold | increase in KTGT relative to rNMP-extended TECs ([8]; TECs lacking a 3′ OH group at the RNA 3′ end): approximately 5 fold | effect on translocation state of extended TECs ([8]; TGT added post-catalytically): quantitatively moves extended TECs into the pre-translocated state

SMILES: Nc1ncnc2c1ncn2[C@@H]1O[C@H](COP(=O)(O)O)[C@@H](O)[C@H]1O [AMP]
nucleotide addition, half-life (E. coli RNAP TEC [1]): ~0.02 s
